Reference: ChEMBL document CHEMBL1250460, “Rational conversion of noncontinuous active region in proteins into a small orally bioavailable macrocyclic drug-like molecule: the HIV-1 CD4:gp120 paradigm” (Bioorg Med Chem, 2010)
Active and inactive are the calls of the source. The rule behind the calls is not given here.

How the values were obtained:
[1] = tested on: HeLa; test: Inhibition of HIV1 gp120 binding to CD4 assessed as inhibition of CD4 expressing human HeLa cells by MAGI assay; format: cell-based; settings: Human immunodeficiency virus 1
How it was run: (§1)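 MAGI assay: HeLa-CD4+ beta-gal cells seeded at 15 × 10³ per well, infected with HIV-1 HXB2 with or without inhibitor in the presence of DEAE-dextran. Two days after infection, cells fixed in 1% formaldehyde/0.2% glutaraldehyde in PBS. Stained with ferro/ferricyanide (4 mM each), 2 mM MgCl₂ and 0.4 mg/mL X-Gal. Blue cells counted by light microscopy.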

[2] = Oral bioavailability in Wistar rat at 10 mg/kg; format: ADME, organism-based; settings: in vivo
How it was run: (§2)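 Conscious male Wistar rats (275 ± 20 g, n = 5 per route) with jugular vein cannula implanted 24 h before dosing. Given 1 mg/kg IV bolus or 10 mg/kg by oral gavage, dissolved in water. Heparinized blood sampled at several times up to 24 h. Plasma separated by centrifugation (4000 g, 5 min, 4 °C), stored at −70 °C. Parameters from noncompartmental analysis.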

[3] = Cmax in Wistar rat at 1 mg/kg, iv; format: ADME, organism-based; parameters: dose 1 mg/kg, route intravenous; settings: in vivo; how it was run: as §2
[4] = tested on: Rattus norvegicus; test: Volume of distribution at steady state in Wistar rat at 10 mg/kg, po; format: ADME, organism-based; parameters: dose 10 mg/kg, route oral; settings: in vivo; how it was run: as §2
[5] = tested on: Human immunodeficiency virus 1; test: Antiviral activity against HIV1 assessed as reduction in infection; format: functional; how it was run: as §1
[6] = tested on: Rattus norvegicus; test: AUC in Wistar rat at 10 mg/kg, po; format: ADME, organism-based, Plasma; parameters: dose 10 mg/kg, route oral; settings: in vivo; how it was run: as §2
[7] = Half life in Wistar rat at 10 mg/kg, po; format: ADME, organism-based; parameters: dose 10 mg/kg, route oral; settings: in vivo; how it was run: as §2
[8] = Tmax in Wistar rat at 10 mg/kg, po; format: ADME, organism-based; parameters: dose 10 mg/kg, route oral; settings: in vivo; how it was run: as §2
[9] = Tmax in Wistar rat at 1 mg/kg, iv; format: ADME, organism-based; parameters: dose 1 mg/kg, route intravenous; settings: in vivo; how it was run: as §2
[10] = Cmax in Wistar rat at 10 mg/kg, po; format: ADME, organism-based; parameters: dose 10 mg/kg, route oral; settings: in vivo; how it was run: as §2

SMILES | inhibition [1] | bioavailability [2] | Cmax [3] | Vdss [4] | inhibition (INH) [5] | AUC [6] | half-life [7] | Tmax [8] | Tmax [9] | Cmax [10]
N=C(N)NCCCC1NC(=O)CCCCCC(=O)NC(Cc2ccc(O)cc2)CN(CC(N)=O)C1=O (stereo unspecified) | inactive | – | – | – | – | – | – | – | – | –
N=C(N)NCCCC1NC(=O)CCCCCC(=O)NC(Cc2ccccc2)CN(CC(N)=O)C1=O (stereo unspecified) | Active | 10% | 102 ng/mL | 0.6 L/kg | 80% | 21770 ng·min/mL | 73 min | 18 min | 5 min | 866 ng/mL
